Reference: ChEMBL document CHEMBL3867431, “Synthesis and structure-activity relationships of novel arylpiperazines as potent antagonists of α1-adrenoceptor” (Eur J Med Chem, 2016)

How the values were obtained:
[1] = target: T1, Alpha-1A adrenergic receptor (Homo sapiens, UniProt P35348); assay: Displacement of [3H]prazosin from human alpha1A-adrenoceptor expressed in CHO cell membranes measured after 30 mins
T1 sequence (P35348 whole entry): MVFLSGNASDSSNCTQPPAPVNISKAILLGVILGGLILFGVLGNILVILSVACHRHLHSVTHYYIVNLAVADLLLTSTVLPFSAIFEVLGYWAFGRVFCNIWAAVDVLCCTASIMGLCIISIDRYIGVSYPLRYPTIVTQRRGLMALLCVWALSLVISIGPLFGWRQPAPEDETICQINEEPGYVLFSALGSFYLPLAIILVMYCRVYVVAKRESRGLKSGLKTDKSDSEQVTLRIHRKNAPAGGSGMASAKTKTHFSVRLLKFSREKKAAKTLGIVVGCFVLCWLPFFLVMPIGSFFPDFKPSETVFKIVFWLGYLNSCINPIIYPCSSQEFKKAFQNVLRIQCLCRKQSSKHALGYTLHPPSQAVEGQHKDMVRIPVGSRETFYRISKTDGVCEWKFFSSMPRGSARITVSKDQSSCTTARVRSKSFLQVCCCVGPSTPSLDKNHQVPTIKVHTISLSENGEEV
Method in brief: (§1)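 Membranes (30 µg protein) from stably transfected CHO cells, each expressing one human α1 subtype, incubated 30 min at 25 °C in 50 mM Tris-HCl pH 7.4 with 0.1-0.4 nM [3H]prazosin and competitor 1 pM-10 µM. Nonspecific binding defined with 10 µM phentolamine. Filtration over PEI-treated filters. Ki from IC50 via Cheng-Prusoff; 2-3 experiments in triplicate.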

[2] = target: T2, Alpha-1B adrenergic receptor (Homo sapiens, UniProt P35368); assay: Displacement of [3H]prazosin from human alpha1B-adrenoceptor expressed in CHO cell membranes measured after 30 mins; method in brief: as §1
T2 sequence (P35368 whole entry): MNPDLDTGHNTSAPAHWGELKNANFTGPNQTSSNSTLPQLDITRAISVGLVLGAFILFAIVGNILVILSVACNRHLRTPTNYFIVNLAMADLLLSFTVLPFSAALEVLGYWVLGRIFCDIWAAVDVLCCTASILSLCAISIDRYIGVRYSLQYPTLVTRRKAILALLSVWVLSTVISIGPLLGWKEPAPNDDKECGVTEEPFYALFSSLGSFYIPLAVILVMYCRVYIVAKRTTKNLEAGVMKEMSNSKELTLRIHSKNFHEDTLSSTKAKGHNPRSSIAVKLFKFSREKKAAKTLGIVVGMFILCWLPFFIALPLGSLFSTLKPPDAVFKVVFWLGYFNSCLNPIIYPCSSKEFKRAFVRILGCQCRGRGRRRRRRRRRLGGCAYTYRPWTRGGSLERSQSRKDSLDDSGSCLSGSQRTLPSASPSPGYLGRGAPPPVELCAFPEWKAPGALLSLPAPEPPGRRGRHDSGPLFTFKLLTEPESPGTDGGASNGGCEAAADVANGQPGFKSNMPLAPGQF

[3] = target: T3, Alpha-1D adrenergic receptor (Homo sapiens, UniProt P25100); assay: Displacement of [3H]prazosin from human alpha1D-adrenoceptor expressed in CHO cell membranes measured after 30 mins; method in brief: as §1
T3 sequence (P25100 whole entry): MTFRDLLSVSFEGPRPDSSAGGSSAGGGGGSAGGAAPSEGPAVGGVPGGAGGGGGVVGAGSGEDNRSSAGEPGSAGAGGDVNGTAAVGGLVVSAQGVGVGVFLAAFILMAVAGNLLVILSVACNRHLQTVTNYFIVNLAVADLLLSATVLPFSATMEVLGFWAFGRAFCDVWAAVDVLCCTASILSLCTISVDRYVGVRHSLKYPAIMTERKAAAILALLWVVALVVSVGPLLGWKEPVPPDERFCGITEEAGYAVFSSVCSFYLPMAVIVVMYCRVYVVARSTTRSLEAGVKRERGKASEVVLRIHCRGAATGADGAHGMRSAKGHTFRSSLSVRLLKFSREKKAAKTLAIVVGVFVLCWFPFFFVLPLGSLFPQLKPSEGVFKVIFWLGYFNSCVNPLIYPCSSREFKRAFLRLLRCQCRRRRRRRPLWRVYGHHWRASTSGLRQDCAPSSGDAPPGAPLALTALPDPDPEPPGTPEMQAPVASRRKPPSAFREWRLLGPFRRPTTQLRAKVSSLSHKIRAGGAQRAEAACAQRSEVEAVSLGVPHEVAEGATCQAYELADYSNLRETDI

[4] = target: T4, Alpha-1A adrenergic receptor (Rattus norvegicus) (UniProt P43140); assay: Antagonist activity at alpha1A-adrenoceptor in Wistar rat prostatic vas deference assessed as inhibition of (-)-NE-induced contractions preincubated for 60 mins before (-)-NE challenge measured after 45 mins
T4 sequence (whole entry): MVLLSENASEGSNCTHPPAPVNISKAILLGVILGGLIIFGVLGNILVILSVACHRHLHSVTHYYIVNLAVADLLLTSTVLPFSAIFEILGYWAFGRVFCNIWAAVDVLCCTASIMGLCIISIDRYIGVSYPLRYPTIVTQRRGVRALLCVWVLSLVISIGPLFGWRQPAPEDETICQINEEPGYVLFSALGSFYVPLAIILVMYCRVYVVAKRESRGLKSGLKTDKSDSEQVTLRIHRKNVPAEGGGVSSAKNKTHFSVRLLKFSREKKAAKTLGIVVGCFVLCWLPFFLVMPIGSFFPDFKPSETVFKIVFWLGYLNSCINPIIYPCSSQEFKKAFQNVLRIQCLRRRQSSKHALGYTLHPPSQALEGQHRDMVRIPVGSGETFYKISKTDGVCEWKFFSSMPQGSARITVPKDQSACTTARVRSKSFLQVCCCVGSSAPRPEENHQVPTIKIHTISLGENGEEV
Method in brief: (§2)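 Male Wistar rats (275-300 g); prostatic vas deferens segments (2 cm) under 0.35 g tension at 37 °C in Tyrode with cocaine, aerated 5% CO2/95% O2. Tissue primed twice with 10 µM (-)-NE, then a cumulative isotonic (-)-NE curve. Antagonist equilibrated 60 min before a repeat curve. Line 1 gives pKB = log(DR-1) - log[B] at one or two concentrations; line 4 gives pA2 from Schild plot, slope constrained to -1. Mean ± SE, 4-5 experiments.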

[5] = target: T5, Alpha-1B adrenergic receptor (Rattus norvegicus, UniProt P15823); assay: Antagonist activity at alpha1B-adrenoceptor in Wistar rat spleen assessed as inhibition of phenylphrine-induced contractions measured after 30 mins in presence of (+/-)-propranolol hydrochloride; settings: 0.5 h
T5 sequence (P15823 whole entry): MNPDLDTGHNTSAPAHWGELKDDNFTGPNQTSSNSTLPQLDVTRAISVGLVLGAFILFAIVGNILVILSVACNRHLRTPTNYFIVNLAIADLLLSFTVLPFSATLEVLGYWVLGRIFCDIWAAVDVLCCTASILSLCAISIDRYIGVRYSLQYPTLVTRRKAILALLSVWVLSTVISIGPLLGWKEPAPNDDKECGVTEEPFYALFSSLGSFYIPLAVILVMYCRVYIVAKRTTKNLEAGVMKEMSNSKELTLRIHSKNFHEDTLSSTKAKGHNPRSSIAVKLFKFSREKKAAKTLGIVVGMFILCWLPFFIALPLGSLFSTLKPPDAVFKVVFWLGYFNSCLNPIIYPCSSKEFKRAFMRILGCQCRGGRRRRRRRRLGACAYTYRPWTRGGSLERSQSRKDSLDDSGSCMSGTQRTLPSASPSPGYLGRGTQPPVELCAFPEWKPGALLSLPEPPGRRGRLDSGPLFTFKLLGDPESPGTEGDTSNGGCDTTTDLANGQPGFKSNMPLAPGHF
Method in brief: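 Male Wistar rat spleen strips in Krebs-type solution at 37 °C with (±)-propranolol 4 µM, under 1 g resting tension, equilibrated 2 h. Cumulative isometric phenylephrine curves at 30 min intervals; first discarded, second used as control, then a curve after 30 min antagonist incubation. pKB = log(DR-1) - log[B] from ED50 ratio. Mean ± SE, 4-5 experiments.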

[6] = target: T6, Alpha-1D adrenergic receptor (Rattus norvegicus) (UniProt P23944); assay: Antagonist activity at alpha1D-adrenoceptor in Wistar rat thoracic aorta assessed as inhibition of (-)-NE-induced contractions preincubated for 60 mins before (-)-NE challenge measured after 1 hr in presence of normetanephrine hydrochloride and (+/-)-propranolol hydrochloride
T6 sequence (whole entry): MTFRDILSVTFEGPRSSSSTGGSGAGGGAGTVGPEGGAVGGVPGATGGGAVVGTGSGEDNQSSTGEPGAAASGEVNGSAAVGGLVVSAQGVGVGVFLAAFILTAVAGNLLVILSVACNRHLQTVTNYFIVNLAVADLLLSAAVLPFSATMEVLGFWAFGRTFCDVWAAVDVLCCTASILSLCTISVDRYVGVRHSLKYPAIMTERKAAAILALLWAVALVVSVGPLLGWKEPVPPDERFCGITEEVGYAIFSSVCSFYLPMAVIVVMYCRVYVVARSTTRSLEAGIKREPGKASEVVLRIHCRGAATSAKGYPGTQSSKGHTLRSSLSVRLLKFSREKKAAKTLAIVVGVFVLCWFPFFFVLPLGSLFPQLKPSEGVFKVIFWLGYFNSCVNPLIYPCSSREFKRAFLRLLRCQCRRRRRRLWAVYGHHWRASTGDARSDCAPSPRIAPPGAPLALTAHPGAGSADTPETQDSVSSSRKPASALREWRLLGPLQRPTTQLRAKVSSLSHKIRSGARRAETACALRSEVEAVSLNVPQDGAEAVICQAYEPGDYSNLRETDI
Method in brief: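 Male Wistar rat thoracic aorta strips, endothelium rubbed off and checked by loss of 100 µM acetylcholine relaxation after 1 µM (-)-NE contraction. Krebs solution, 1 g tension, at least 2 h equilibration. Isometric cumulative (-)-NE curves at 1 h intervals; third used as control, fourth after 60 min antagonist. pKB from the ED50 dose ratio. Mean ± SE, 4-5 experiments.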

[7] = target: T7, Alpha-1A adrenergic receptor (Rattus norvegicus, UniProt P43140); assay: Competitive antagonist activity at alpha1A-adrenoceptor in Wistar rat prostatic vas deference assessed as inhibition of (-)-NE-induced contractions preincubated for 60 mins before (-)-NE challenge measured after 45 mins by Schild plot analysis; settings: read-out: pA2 (converted); method in brief: as §2
T7 sequence (P43140 whole entry): T4 sequence (whole entry)

Row | SMILES | Ki [1] | Ki [2] | Ki [3] | pKb [4] | pKb [5] | pKb [6] | Kb [7]
1 | COc1ccc(CCN2CCN(c3ccccc3OC(C)C)CC2)cc1 | 2.24 nM | 14.8 nM | 3.09 nM | – | – | – | –
2 | CCOc1ccccc1N1CCN(CCc2ccc3c(c2)OCO3)CC1 | 1.12 nM | 5.37 nM | 1.51 nM | 9.09 | 8.85 | 8.84 | –
3 | CC(C)Oc1ccccc1N1CCN(CCc2ccccc2)CC1 | 5.01 nM | 77.6 nM | 4.57 nM | 8.29 | 7.94 | 8.59 | –
4 | CCOc1ccccc1N1CCN(CCc2ccc(OC)c(OC)c2)CC1 | 2.09 nM | 15.8 nM | 0.603 nM | 9.1 | 8.89 | 8.79 | –
5 | CCOc1ccccc1N1CCN(CCc2ccc(OC)cc2)CC1 | 1.12 nM | 10.2 nM | 1.35 nM | 8.89 | 7.91 | 8.23 | –
6 | COc1cccc(CCN2CCN(c3ccccc3OC(C)C)CC2)c1 | 2.75 nM | 13.8 nM | 1.32 nM | 8.87 | 8.92 | 9.46 | –
7 | COc1ccccc1N1CCN(CCc2ccc3c(c2)OCO3)CC1 | 3.47 nM | 5.25 nM | 1.26 nM | 8.47 | 8.11 | 8.57 | –
8 | COc1ccc(CCN2CCN(c3ccccc3OC(C)C)CC2)cc1OC | 2 nM | 10.5 nM | 1.35 nM | 9.55 | 8.74 | 9.12 | –
9 | COc1ccccc1N1CCN(CCc2ccccc2)CC1 | 31.6 nM | 91.2 nM | 16.6 nM | 7.76 | 7.82 | 8.5 | –
10 | CC(C)Oc1ccccc1N1CCN(CCc2ccc3c(c2)OCO3)CC1 | 0.389 nM | 12.9 nM | 1.74 nM | 8.27 | 8.03 | 8.33 | 4.17 nM
11 | CCOc1ccccc1N1CCN(CCc2cccc(OC)c2)CC1 | 2.95 nM | 25.1 nM | 2.57 nM | 8.39 | 8.13 | 8.11 | –
